Laboratory results: ChEMBL document CHEMBL3244227, “Hexofuranosyladenine nucleosides as substrates and inhibitors of calf intestinal adenosine deaminase” (J Med Chem, 1979)
The source made the active and inactive calls. The calls are words filed in the database; no cut-off is given here.

Organism: Bos taurus
Assay: Activity at calf intestinal adenosine deaminase type 1 by spectrophotometric assay
Details: not given

Row | SMILES | Km | Vmax
1 | C[C@H](O)[C@@H]1O[C@H](n2cnc3c(N)ncnc32)[C@@H](O)[C@@H]1O | inactive | inactive
2 | Nc1ncnc2c1ncn2[C@@H]1O[C@@H]([C@@H](O)CO)[C@@H](O)[C@H]1O | 280 µM | 0.092 µmol/min/mg
3 | Nc1ncnc2c1ncn2[C@H]1O[C@@H]([C@H](O)CO)[C@@H](O)[C@@H]1O | inactive | inactive
4 | Nc1ncnc2c1ncn2[C@@H]1O[C@H](CO)[C@@H](O)[C@H]1O |  | 220 µmol/min/mg
5 | Nc1ncnc2c1ncn2[C@@H]1O[C@H]([C@@H](O)CO)[C@H](O)[C@H]1O | 260 µM | 0.178 µmol/min/mg

Now from value to compound:

Row | Km | Vmax | SMILES
6 | 320 µM | 25 µmol/min/mg | C[C@H](O)[C@H]1O[C@@H](n2cnc3c(N)ncnc32)[C@H](O)[C@H]1O
7 | 21 µM | 61 µmol/min/mg | C[C@H](O)[C@H]1O[C@@H](n2cnc3c(N)ncnc32)[C@H](O)[C@@H]1O
8 | inactive | inactive | C[C@@H](O)[C@@H]1O[C@@H](n2cnc3c(N)ncnc32)[C@H](O)[C@@H]1O
9 | inactive | inactive | C[C@H](O)[C@H]1O[C@H](n2cnc3c(N)ncnc32)[C@@H](O)[C@@H]1O
10 | 78 µM | 0.792 µmol/min/mg | C[C@@H](O)[C@H]1O[C@@H](n2cnc3c(N)ncnc32)[C@H](O)[C@@H]1O
11 | 670 µM | 0.326 µmol/min/mg | C[C@H](O)[C@@H]1O[C@@H](n2cnc3c(N)ncnc32)[C@H](O)[C@@H]1O
12 | inactive | inactive | C[C@@H](O)[C@@H]1O[C@H](n2cnc3c(N)ncnc32)[C@@H](O)[C@@H]1O
13 | 230 µM | 0.105 µmol/min/mg | C[C@@H](O)[C@@H]1O[C@@H](n2cnc3c(N)ncnc32)[C@H](O)[C@H]1O
14 | inactive | inactive | C[C@@H](O)[C@H]1O[C@H](n2cnc3c(N)ncnc32)[C@@H](O)[C@@H]1O

System: not listed separately
Assay: Inhibition of calf intestinal adenosine deaminase type 1 by spectrophotometric assay
Parameters: species or system Bos taurus
Details: not given
How it was run: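 Commercial calf intestinal adenosine deaminase (type I) was assayed with adenosine as substrate plus the analogue, both in 0.05 M phosphate buffer, pH 7.0, at 25 °C. Mode of inhibition and Ki were derived from the kinetics.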

Row | Ki | SMILES
15 | Not Active | Nc1ncnc2c1ncn2[C@H]1O[C@@H]([C@H](O)CO)[C@@H](O)[C@@H]1O

Same assay, conditions: read-out: Ki

Row | Ki | SMILES
16 | 120 µM | Nc1ncnc2c1ncn2[C@@H]1O[C@@H]([C@@H](O)CO)[C@@H](O)[C@H]1O
17 | 120 µM | Nc1ncnc2c1ncn2[C@H]1O[C@H]([C@@H](O)CO)[C@H](O)[C@@H]1O
18 | 670 µM | Nc1ncnc2c1ncn2[C@@H]1O[C@H]([C@H](O)CO)[C@H](O)[C@@H]1O
19 | 240 µM | Nc1ncnc2c1ncn2[C@H]1O[C@H]([C@H](O)CO)[C@H](O)[C@@H]1O
20 | 180 µM | Nc1ncnc2c1ncn2[C@@H]1O[C@H]([C@@H](O)CO)[C@H](O)[C@H]1O
